This note sets out measurements from ChEMBL document CHEMBL3792345, “Isoquinoline-1,3-diones as Selective Inhibitors of Tyrosyl DNA Phosphodiesterase II (TDP2)” (J Med Chem, 2016).

As usually defined, the IC50 is the midpoint of a concentration-inhibition curve.

The species named for assay [1] is Gallus gallus. In words: Potentiation of ETP-induced cytotoxicity against chicken DT40 knockout cells expressing human TDP2 after 72 hrs by ATPlite assay. It is filed as functional, cell-based. An outline of the steps: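 DT40 cells lacking endogenous TDP2 and complemented with human TDP2, following an earlier protocol. CC90 is the concentration killing 90% of cells, measured without etoposide. For synergy, the compound was combined with different etoposide concentrations.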
On the technique in general: In ATP-based viability assays light output follows the ATP content of the culture.

The target in assay [2] is T1, Tyrosyl-DNA phosphodiesterase 2 (Homo sapiens, UniProt O95551).
T1 sequence (O95551 whole entry): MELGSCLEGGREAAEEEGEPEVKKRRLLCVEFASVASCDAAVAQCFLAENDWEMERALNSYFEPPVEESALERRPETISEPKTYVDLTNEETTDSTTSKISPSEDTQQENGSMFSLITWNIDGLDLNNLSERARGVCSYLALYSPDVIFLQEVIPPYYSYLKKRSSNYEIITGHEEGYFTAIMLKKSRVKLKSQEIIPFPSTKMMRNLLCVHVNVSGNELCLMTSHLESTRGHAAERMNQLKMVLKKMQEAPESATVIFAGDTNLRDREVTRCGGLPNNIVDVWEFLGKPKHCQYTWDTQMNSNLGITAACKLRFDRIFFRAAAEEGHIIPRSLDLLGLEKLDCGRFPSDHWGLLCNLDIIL
Briefly: Inhibition of human TDP2 expressed in DT40 cells (TDP2-knockout) using 18-mer single stranded oligonucleotide DNA as substrate incubated for 15 mins by PAGE assay. In a few lines: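 Extract from 1 × 10⁷ TDP2−/− DT40 cells complemented with human TDP2, prepared as the TDP1 extracts. 1 nM TY18 substrate (α³²P-cordycepin-3′-labelled 18-mer) with 5 μg/mL extract ± inhibitor, 15 min at room temperature. Products resolved on gel.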

The target of assay [3] is T2, Tyrosyl-DNA phosphodiesterase 1 (Homo sapiens, UniProt Q9NUW8). In words: Inhibition of recombinant TDP1 (unknown origin) using 5'-[32P]-labeled single stranded oligonucleotide DNA containing 3'-phophotyrosine (N14Y) as substrate at 111 uM incubated for 15 mins by PAGE assay.
Assay [4] in a line: Cytotoxicity against chicken DT40 knockout cells expressing human TDP2 after 72 hrs by ATPlite assay. The settings on record: Gallus gallus, DT40, 72 h. It is filed as functional. In a few lines:
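DT40 cells lacking endogenous TDP2 and complemented with human TDP2, following an earlier protocol. For synergy, the compound was combined with different etoposide concentrations.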

The target of assay [5] is T1, Tyrosyl-DNA phosphodiesterase 2. Briefly: Inhibition of recombinant human TDP2 using 18-mer single stranded oligonucleotide DNA as substrate incubated for 15 mins by PAGE assay. In a few lines: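 1 nM TY18 substrate (α³²P-cordycepin-3′-labelled 18-mer ssDNA) with 25 pM recombinant human TDP2, 15 min at room temperature in LMP2 buffer (pH 7.5, 5 mM MgCl₂). Dose–response at 1.4, 4.1, 12.3, 37, 111 μM, resolved on gels. IC50 is mean ± SD of at least three independent experiments.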

Assay [6] addresses T2, Tyrosyl-DNA phosphodiesterase 1. In words: Inhibition of recombinant TDP1 (unknown origin) using 5'-[32P]-labeled single stranded oligonucleotide DNA containing 3'-phophotyrosine (N14Y) as substrate incubated for 15 mins by PAGE assay.
The target is the same in assay [7]. In words: Inhibition of human TDP1 expressed in DT40 cells (TDP1-knockout) using N14Y single stranded oligonucleotide DNA as substrate incubated for 15 mins by PAGE assay.

Active and inactive are the calls of the source. Unless noted, no cut-off for these calls is given here.

T2 sequence (Q9NUW8 whole entry): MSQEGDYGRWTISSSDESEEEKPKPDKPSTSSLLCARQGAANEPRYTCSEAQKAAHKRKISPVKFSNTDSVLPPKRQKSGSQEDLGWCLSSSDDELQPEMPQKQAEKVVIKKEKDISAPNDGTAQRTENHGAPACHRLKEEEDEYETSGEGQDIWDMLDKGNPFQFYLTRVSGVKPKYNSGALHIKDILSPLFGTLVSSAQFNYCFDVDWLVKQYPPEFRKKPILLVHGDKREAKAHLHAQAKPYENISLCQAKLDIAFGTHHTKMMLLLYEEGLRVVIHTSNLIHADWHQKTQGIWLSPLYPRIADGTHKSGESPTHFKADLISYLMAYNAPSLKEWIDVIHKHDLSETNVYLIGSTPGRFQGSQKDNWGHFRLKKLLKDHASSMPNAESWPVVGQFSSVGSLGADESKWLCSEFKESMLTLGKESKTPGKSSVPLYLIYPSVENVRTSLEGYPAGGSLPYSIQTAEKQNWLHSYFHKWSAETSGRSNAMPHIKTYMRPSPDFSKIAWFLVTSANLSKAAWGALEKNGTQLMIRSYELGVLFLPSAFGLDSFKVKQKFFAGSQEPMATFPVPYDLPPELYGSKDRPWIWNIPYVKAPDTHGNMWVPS

Regarding `O=C1Cc2cc(I)ccc2C(=O)N1`, in assay [1], the outcome was inactive. For the same molecule, the half-maximal inhibitory concentration (IC50) in assay [2] was 9.3 µM; in assay [5], 7.6 µM. Further, in assay [3], the inhibition entry is “inactive”. Besides, the CC90 in assay [4] stood at 9.5 µM.
Regarding `O=C1Cc2cc(-c3nc4ccccc4s3)ccc2C(=O)N1`, the outcome in assay [1] was inactive. Further, the figures for the IC50 in assay [2] and in assay [5] were 11 µM and 5.1 µM, respectively. Also, the inhibition result in assay [3] is “inactive”. This molecule also gave a CC90 in assay [4] of 12 µM.
Take `O=C1Cc2cc(-c3ccco3)ccc2C(=O)N1O`: the half-maximal inhibitory concentration (IC50) in assay [5] and in assay [6] was > 111 µM each time.
Take `O=C1Cc2cc(-c3ccco3)ccc2C(=O)N1`: in assay [1], the result was inactive. Also, the IC50 in assay [2] was 25 µM; in assay [7], > 111 µM; in assay [5], 10 µM; in assay [6], > 111 µM.
Take `O=C1Cc2ccc(C(=O)O)cc2C(=O)N1`: in assay [1], the outcome was inactive. The half-inhibitory concentration (IC50) in assay [2] stood at 5.2 µM; in assay [5], 3 µM. The inhibition result in assay [3] was “inactive”. Further, the CC90 in assay [4] is > 50 µM.
In the case of `CC(=O)c1cccc(-c2ccc3c(c2)CC(=O)NC3=O)c1`, the half-inhibitory concentration (IC50) in assay [2] worked out at 15 µM; in assay [5] it was 5.5 µM. For the same molecule, the inhibition result in assay [3] was “inactive”.
